Results filed as inconclusive are left out. The source made the active and inactive calls.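 The calls were made as follows: active = compounds raising caspase signal with fitted AC50 no more than tenfold above the top tested dose; inconclusive = flat curve at 30 to 70% activity, or unusable fit; inactive = the rest.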
What follows are molecules tested on MEF WT non-primed, caspase-Glo luminescence, 3 h (assay: caspase activation in non-primed cells, dose response, counter-screen for Bcl2-A1 inhibitor project, cell-based, caspase-Glo luminescence, 3 h (AID 449761)).
Method in brief: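 Test system – Non-primed wild-type MEF cells · Timing – 3 h compound at 37 °C, 1 h detection at room temperature · Technique – CaspaseGlo luminescence, reagent diluted 1:1 in 50 mM HEPES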
For `CC1=NNC(=O)/C1=C\c1cn(-c2ccccc2)nc1-c1ccccc1`, the AC50 was 11.3 µM.
`Cc1c(C=O)c(C=O)c(C)n1Cc1ccccc1` was tested, and the AC50 was > 35 µM (inactive).
With `CC1CCc2c(sc3nc(C(C)(C)C)nc(N4CCN(C(=O)CCl)CC4)c23)C1` (configuration not stated) the AC50 was 13 µM.
`O=C(Nc1ccc(Cl)cc1Cl)c1cccc(N2C(=O)C=CC2=O)c1` gave an AC50 of 35.8 µM.
Work on `COc1ccccc1-c1cc(C(F)(F)F)nc(S(=O)(=O)CCCC(=O)NC(C)C)n1` yielded an AC50 of 25.8 µM.
`CCCCC1CCC(C(=O)N(CC(C)C)c2c(N)n(Cc3ccccc3)c(=O)[nH]c2=O)CC1` (configuration not stated) gave an AC50 of 8 µM.
With `COc1ccc(S(=O)(=O)N2CC(O)CC2C(=O)OCC(=O)Nc2ccc(Cl)cn2)cc1` (configuration not stated) the AC50 was > 35 µM (inactive).
`COc1cc(NC(=O)c2ccc(C)cc2C)ccc1NC(=O)c1cc2ccccc2o1` gave an AC50 of 30.4 µM.
`COc1ccccc1CCNC(C)CCc1ccc(O)cc1` (configuration not stated) was tested, and the AC50 was > 35 µM (inactive).
Work on `CCOC(=O)C(C(=O)OCC)c1cc(Br)c2noc3c2c1C(=O)c1ccccc1-3` yielded an AC50 of 8.67 µM.
In the case of `CCOc1ccc(NCc2cccn2-c2nnc(N3CCC(C(=O)NCCCN4CC(C)CC(C)C4)CC3)s2)cc1` (configuration not stated), the AC50 is reported as > 35 µM (inactive).
`O=[N+]([O-])/C=C/c1ccc2c(ccn2Cc2ccccc2)c1` was tested, and the AC50 was 12.6 µM.
`Cc1ccc(C#N)c(SCC(=O)Nc2nccs2)n1` was tested, and the AC50 was > 35 µM (inactive).
`Cc1ccc(Sc2c([N+](=O)[O-])c(=O)n(C)c3ccccc23)cc1` was tested, and the AC50 was > 35 µM (inactive).
`COc1ccc(-c2ccc3c(c2)S(=O)(=O)c2cccc(C(=O)NCc4cccc(OC(F)(F)F)c4)c2C3=O)cc1OC` gave an AC50 of 8.54 µM.
In the case of `COc1ccc(-c2c(C#N)c(N)nc(Sc3ccc(Cl)cc3)c2C#N)cc1`, the AC50 is reported as > 35 µM (inactive).
Molecule `O=[N+]([O-])/C=C/c1cn(Cc2ccc(Cl)cc2)c2ccccc12` has an AC50 of 18.4 µM.
For `COc1ccccc1-c1cn[nH]c1-c1ccc(OCc2ccccc2)cc1O`, the AC50 was > 35 µM (inactive).
With `COc1ccc(-c2nc(NC(=O)c3n[nH]c(=O)c4ccccc34)sc2C)cc1` the AC50 was > 35 µM (inactive).
With `Cc1ccc(NC(=O)c2ccc(N/N=C/c3cccc(O)c3)c([N+](=O)[O-])c2)cc1` the AC50 was 29.8 µM.
`CCOc1ccc(NC(=S)NC(=O)/C=C/c2ccc(C)cc2)c([N+](=O)[O-])c1` showed an AC50 of 21.7 µM.
In the case of `COc1cc(/C=C(/C#N)C(=O)Nc2ccc(Cl)cc2)ccc1Oc1nc(Cl)ncc1F`, the AC50 is reported as > 35 µM (inactive).
In the case of `O=C(CCl)N=c1sccn1Cc1ccccc1Cl`, the AC50 is reported as > 35 µM (inactive).
Work on `COc1ccc2c(c1)CCc1c(C(=O)Nc3cc(C)n(Cc4ccc(Cl)cc4)n3)noc1-2` yielded an AC50 of 14.2 µM.
In the case of `COCc1cc(C)nc(SCC(=O)Nc2nc(C)cs2)c1C#N`, the AC50 is reported as > 35 µM (inactive).
`O=C(Oc1cccc(/C=N/Nc2nc(Nc3ccccc3)nc(N3CCOCC3)n2)c1)c1ccco1` was tested, and the AC50 was > 35 µM (inactive).
In the case of `O=C(Nc1ccc2oc(-c3cccc(F)c3)nc2c1)c1ccccc1F`, the AC50 is reported as > 35 µM (inactive).
Work on `COc1ccc(-c2cc3ccccc3oc2=O)cc1NC(=S)NC(=O)c1ccc2c(c1)OCCO2` yielded an AC50 of 5.96 µM.
`CN(c1ccccc1)c1ccc(/C=C/[N+](=O)[O-])cc1` was tested, and the AC50 was 8.45 µM.
For `CC(=O)Nc1ncnc2c1c(-c1ccc(Cl)cc1)nn2C(C)(C)C`, the AC50 was > 35 µM (inactive).
In the case of `COc1ccc(C2Nc3ccc4ccccc4c3-c3c2c(=O)oc2ccccc32)cc1` (configuration not stated), the AC50 is reported as 18 µM.
In the case of `CCCc1ccc(OCc2ccc(C(=O)N/N=C/c3cccc([N+](=O)[O-])c3)o2)c(OC)c1`, the AC50 is reported as 6.35 µM.
For `Cc1cc(C)n(-c2nc(Nc3ccccc3C)nc(-n3nc(C)cc3C)n2)n1`, the AC50 was 32.1 µM.
In the case of `COc1ccc(-c2ccc3c(c2)S(=O)(=O)c2cccc(C(=O)NC[C@@H]4CCCO4)c2C3=O)cc1OC`, the AC50 is reported as > 35 µM (inactive).
In the case of `Cc1cc(C)cc(NC(=O)/C(C#N)=C/c2cn(CC(=O)NCc3ccco3)c3ccccc23)c1`, the AC50 is reported as 8.84 µM.
In the case of `Cc1cccc(C)c1NC(=O)C(Cl)C(=O)c1ccccc1` (configuration not stated), the AC50 is reported as > 35 µM (inactive).
With `Cn1c(=NC(=O)CCl)sc2ccccc21` the AC50 was > 35 µM (inactive).
In the case of `C=C1CCc2c([nH]c3ccc(OCC(C)C)cc23)C1=O`, the AC50 is reported as 14.2 µM.
With `COc1ccc(-c2cc(=O)oc3c(C)c(OC(=O)c4cccs4)ccc23)cc1` the AC50 was 29.1 µM.
Work on `COC(=O)Cc1csc(/N=C/c2c(O)n(-c3cccc(C(F)(F)F)c3)c(=O)c3ccccc23)n1` yielded an AC50 of 9.26 µM.
With `CCS(=O)(=O)c1ncc(Cl)c(C(=O)Nc2ccc(S(=O)(=O)N3CCC(C)CC3)cc2)n1` the AC50 was > 35 µM (inactive).
With `CCOc1cccc(C(=O)Nc2cccc(-c3nnc(-c4ccc(C)cc4)o3)c2)c1` the AC50 was 23.6 µM.
`CCOC(=O)c1ccc(-c2ccc(/C=N/NC(=O)CN(c3cccc(C)c3)S(C)(=O)=O)o2)cc1` was tested, and the AC50 was 31.1 µM.
`CCOc1cc(/C=C\[N+](=O)[O-])ccc1OCC(=O)Nc1ccccc1C` was tested, and the AC50 was 5.27 µM.
For `Cc1cccc(CS(=O)(=O)c2ncc(Cl)c(C(=O)Nc3nnc(C(C)C)s3)n2)c1`, the AC50 was > 35 µM (inactive).
With `COc1ccccc1C(=O)Nc1ccnn1C1CCN(Cc2cn(C)c3ccccc23)CC1` the AC50 was > 35 µM (inactive).
For `CCc1ccccc1NC(=O)C(CC)Sc1nc2cc3c(cc2c(=O)n1Cc1ccco1)OCO3` (configuration not stated), the AC50 was > 35 µM (inactive).
`CCOC(=O)/C(=C\c1ccc(OC(F)F)cc1)C1=Nn2c(nnc2-c2ccc(Cl)cc2)SC1` gave an AC50 of 4.15 µM.
`N#Cc1c(C(F)(F)F)cc(-c2ccccc2)nc1SCC(=O)Nc1sc2c(c1C#N)CCC2` was tested, and the AC50 was > 35 µM (inactive).
Molecule `Cc1ccc(C)c(NC(=S)NC(NC(=O)Cc2cccc3ccccc23)C(Cl)(Cl)Cl)c1` (configuration not stated) has an AC50 of 12 µM.
For `Cc1cc(=O)[nH]c(SCC(=O)Nc2ccc(Br)cc2)c1C#N`, the AC50 was > 35 µM (inactive).
In the case of `O=C(NCCc1ccccc1)C(c1cccs1)N(C(=O)CCl)c1ccc(Cl)cc1` (configuration not stated), the AC50 is reported as 16.4 µM.
Work on `COc1cc(/C=C2/C(=N)N3C=CSC3=NC2=O)ccc1OCCCOc1cc(C)ccc1C` yielded an AC50 of 22.4 µM.
With `CCOc1cc(/C=N/Nc2cc(C)nc(-n3nc(C)cc3C)n2)ccc1O` the AC50 was > 35 µM (inactive).
For `CC1=CC(=O)C(C(C)C)=C/C1=N/OS(=O)(=O)c1ccccc1`, the AC50 was 22 µM.
With `CCn1c(SCC(=O)c2ccccc2)nnc1-c1cc2cc(Br)ccc2o1` the AC50 was > 35 µM (inactive).
`CCOc1ccc(OCC(=O)N(CCC2=CCCCC2)c2c(N)n(Cc3ccccc3)c(=O)[nH]c2=O)cc1` showed an AC50 of 26.8 µM.
With `O=C(Nc1ccc2oc(-c3ccccc3F)nc2c1)c1ccccc1F` the AC50 was > 35 µM (inactive).
With `N#Cc1cccnc1N1CCN(C(=O)c2cccc3c2C(=O)c2ccc(-c4ccc(Cl)c(C(F)(F)F)c4)cc2S3(=O)=O)CC1` the AC50 was > 35 µM (inactive).
With `Cc1cccc(NC(=O)CSc2nc(C)c(CC(=O)c3ccc(Br)cc3)c(C)c2C#N)c1C` the AC50 was > 35 µM (inactive).
`CSC[C@@H]1NC(=S)N(c2ccc(C)cc2)C1=O` was tested, and the AC50 was > 35 µM (inactive).
For `CCOC(=O)/C(=C\c1ccc([N+](=O)[O-])cc1)C(=O)c1cc(C(C)=O)c(Nc2ccccc2)s1`, the AC50 was 1.46 µM.
With `Cc1ccc(N(Cc2cc(=O)[nH]c3ccccc23)C(=O)CCl)cc1` the AC50 was > 35 µM (inactive).
For `Cc1ccc(S(=O)(=O)c2nnn3c2nc(Nc2cccc(C)c2)c2ccccc23)cc1`, the AC50 was > 35 µM (inactive).
`CC1(C)C[C@H](O)[C@]2(CO)[C@H](O)C[C@]3(C)C(=CCC4[C@@]5(C)CC[C@H](O)C(C)(C)C5CC[C@]43C)[C@@H]2C1` (some centres not stated) was tested, and the AC50 was > 35 µM (inactive).
For `Cc1cc(C(=O)CCl)c(C)n1CCc1ccc(Cl)cc1`, the AC50 was > 35 µM (inactive).
`CCc1nc(N=Nc2c(O)[nH]c3ccccc23)c2c3c(sc2n1)CCC3` showed an AC50 of 18.2 µM.
In the case of `CC(C)CC(NC(=O)c1ccc(Cl)cc1)C(=O)OCC(=O)c1ccc2c(c1)NC(=O)CO2` (configuration not stated), the AC50 is reported as 4.28 µM.
`O=C(N=Nc1c(O)[nH]c2ccc([N+](=O)[O-])cc12)c1cc(-c2ccccc2Cl)nc2ccccc12` was tested, and the AC50 was > 35 µM (inactive).
`CN1C2CCC1/C(=C/c1ccccn1)C(=O)/C2=C\c1ccccn1` was tested, and the AC50 was > 35 µM (inactive).
In the case of `CCc1nnc(NC(=O)c2nc(S(=O)(=O)Cc3ccccc3)ncc2Cl)s1`, the AC50 is reported as > 35 µM (inactive).
Work on `CC(C)CCN(C(=O)Cc1ccc(Cl)c(Cl)c1)c1c(N)n(Cc2ccccc2)c(=O)[nH]c1=O` yielded an AC50 of 14.6 µM.
With `CN(C)C/C=C(\c1ccc(Br)cc1)c1cccnc1` the AC50 was > 35 µM (inactive).
`COc1cc(NC(=O)c2ccccc2F)ccc1NC(=O)c1cc2ccccc2o1` gave an AC50 of 36.6 µM.
`COc1cc2ncnc(NCc3ccc(F)cc3)c2cc1OC` was tested, and the AC50 was > 35 µM (inactive).
For `COc1ccc(-c2ccc3c(c2)S(=O)(=O)c2cccc(C(=O)NCCOc4ccccc4)c2C3=O)cc1OC`, the AC50 was > 35 µM (inactive).
In the case of `CC(C)c1cccc(-c2ccc3c(c2)S(=O)(=O)c2cccc(C(=O)NC4CCCC4)c2C3=O)c1`, the AC50 is reported as > 35 µM (inactive).
With `CCOC(=O)c1c(C)oc2c1c(CN1CCN(C(=O)OCC)CC1)c(O)c1ccccc12` the AC50 was 20.8 µM.
`Cc1nn(Cc2c(Cl)cccc2Cl)c(C)c1NC(=O)c1cn(-c2ccccc2)nc1-c1ccccc1` was tested, and the AC50 was 16.6 µM.
For `Cc1ccc(CS(=O)(=O)c2ncc(Cl)c(C(=O)Nc3nnc(C(C)C)s3)n2)cc1`, the AC50 was > 35 µM (inactive).
In the case of `O=C(COc1ccc(/C=N/NC(=O)c2cc3ccccc3o2)cc1Br)Nc1ccccc1`, the AC50 is reported as 28.5 µM.
In the case of `CCN(C(=O)CCN1C(=O)c2ccccc2S1(=O)=O)c1ccccc1`, the AC50 is reported as > 35 µM (inactive).
For `Cc1cc(NC(=O)CSc2nc3cc(Cl)ccc3c(=O)n2Cc2ccco2)no1`, the AC50 was > 35 µM (inactive).
`CCOC(=O)Cc1csc(/N=C/c2c(O)n(-c3ccc(C)c(C)c3)c(=O)c3ccccc23)n1` gave an AC50 of 9.55 µM.
`COc1cc(/C=C(/C#N)c2nc3ccccc3[nH]2)ccc1OCC(=O)Nc1ccccc1C` gave an AC50 of 5.91 µM.
Molecule `Cc1nn(-c2ccccc2)c(Cl)c1CN(C(=O)CCl)c1ccc(Cl)cc1` has an AC50 of 24.6 µM.
`CC(=O)OC(C)(C)/C=C/C(=O)C(C)(O)C1[C@H](O)C[C@@]2(C)C3CC=C4C(CC[C@@H](O)C4(C)C)[C@]3(CO)C(=O)C[C@]12C` (some centres not stated) was tested, and the AC50 was > 35 µM (inactive).
Molecule `COc1cc(C2CC(c3cccs3)=NN2C(=O)CCl)ccc1OC(F)F` (configuration not stated) has an AC50 of 32.9 µM.
With `COc1cc(NC(=O)c2ccccc2)c(OC)cc1NC(=O)Cc1ccc(Br)cc1` the AC50 was > 35 µM (inactive).
With `CCSc1nnc(NC(=O)c2nc(S(=O)(=O)Cc3ccc(F)cc3)ncc2Cl)s1` the AC50 was > 35 µM (inactive).
`C/C1=C\[C@@H](C)C/C=C/[C@H]2[C@@H]3O[C@]3(C)[C@@H](C)[C@H]3[C@H](Cc4c[nH]c5ccccc45)NC(=O)[C@]32C(=O)/C=C/C(=O)[C@@H]1O` was tested, and the AC50 was 8.71 µM.
For `COc1ccc(C=C2C=C(C(C)(C)C)C(=O)C(C(C)(C)C)=C2)cc1OC`, the AC50 was 2.98 µM.
